Cardio protect: myocardial damage modulation in H9c2 cells | 360,000 tested, 0.63% active | protection from H2O2 cell death, % at 20 µM | AID 588492 | H9c2 cardiomyocytes, H2O2 injury protection, ATPLite, 2 h;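 active = compounds giving at least 50% protection of heart cells from peroxide-induced death in the single-dose screen, raw or plate-pattern-corrected value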;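 note: 0% = DMSO wells with peroxide and 100% = DMSO wells without peroxide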
UCH37 inh: blocks the human deubiquitinase UCH37 | Q9Y5K5 | purified proteasome/UCH37, Ub-AMC cleavage fluorescence | inhibition, % (concentration not given with the values) | 330,000 tested, 0.33% active;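 active = mean inhibition over replicate wells above about 20%, limit read from the data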;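 note: 0% = compound-free wells with enzyme and 100% = wells lacking proteasome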
Target sequence (Q9Y5K5 whole entry, looked up): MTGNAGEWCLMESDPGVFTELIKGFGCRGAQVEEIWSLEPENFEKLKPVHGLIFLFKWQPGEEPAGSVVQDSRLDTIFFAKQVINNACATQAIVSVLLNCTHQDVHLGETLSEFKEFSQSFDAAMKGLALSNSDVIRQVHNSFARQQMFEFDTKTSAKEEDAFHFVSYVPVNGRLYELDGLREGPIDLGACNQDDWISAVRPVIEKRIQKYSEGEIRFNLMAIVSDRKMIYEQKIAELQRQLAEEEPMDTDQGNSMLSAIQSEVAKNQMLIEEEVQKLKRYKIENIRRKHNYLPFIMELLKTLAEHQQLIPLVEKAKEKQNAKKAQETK
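Material: Human UCH37 enzyme supplied as purified proteasome complex | Schedule: 30 min preincubation with enzyme, 25 min cleavage at room temperature | Detection: AMC fluorescence 355/460 nm | Measure: % inhibition of Ub-AMC cleavage fluorescence | Controls: Wells without proteasome as full block, compound-free enzyme plus substrate as uninhibited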
hiPSC survival: increases survival of single human iPS cells; hiPSC single-cell survival, ATPlite luminescence; 100% = ROCK inhibitor wells, 0% = DMSO; survival enhancement, % at 20 µM; 360,000 tested, 0.044% active; AID 602274; in the data active = survival enhancement above about 18%;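 note: cells exposed to compounds for 16 hours before the ATP read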
CRFR2-BP antag: blocks CRF-induced signaling of the CRF-BP/CRF-R2 complex | HEK293 CRF-R2/CRF-BP, CRF-induced calcium fluorescence | inhibition, % at 11.8 µM | 350,000 tested, 0.59% active | AID 588475;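 active = inhibition of the ligand-induced calcium signal above about 50% at the single tested concentration, limit read from the data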
MIN6 prolif: inducers of beta-cell replication in MIN6 cells; MIN6 cells proliferation, ATPlite luminescence, 48 h; cells starved in 0.2% serum; 100% = growth in 10% serum; proliferation, % at 10 µM; 330,000 tested, 0.29% active; AID 2380;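 active = compounds whose signal lies at least 3.5 SD above the mean of all wells on their plate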;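 note: 0% = DMSO-treated cells in low-serum medium and 100% = 10% serum control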
CRFR2-BP ag: agonists of human CRF-binding protein/CRF-R2 receptor complex; activation, % at 13.2 µM; AID 588473; 350,000 tested, 0.46% active; HEK293 CRF-R2/CRF-BP, calcium dye fluorescence (FLIPR); percent of saturating CRF peptide response;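 active = activation of at least 50%, plus an integration ratio under a set limit after plate pattern correction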;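 note: plate controls were neutral control wells without compound for no effect and CRF at EC100 for full effect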
UCH37 confirm: confirmation of human UCH37 deubiquitinating enzyme inhibitors; shares compounds with UCH37 inh; Proteasome-bound UCH37, Ub-AMC cleavage fluorescence; inhibition, % at 20 µM; 480 tested, 27% active; AID 624100;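 active = average inhibition over replicates above about 50%, so the earlier screening hit is confirmed, limit read from the data; inactive = the rest, counted as false positives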;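 note: based on cleavage rate fitted by regression over a 30 min kinetic read; 0% = proteasome plus Ub-AMC and 100% = Ub-AMC without proteasome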
* hit, by the source's call. Hits are enriched below; roughly 2.1% of the tested compounds scored in any of these assays.

`O=C(CCN1C(=O)/C(=C/c2cccs2)SC1=S)Nc1ccc(C(=O)O)c(O)c1` gave Cardio protect -5.5, UCH37 inh 25.8*, hiPSC survival -0.4, CRFR2-BP antag 19.7, MIN6 prolif -3.5, CRFR2-BP ag -1.3 and UCH37 confirm 18.0.
Screening O=C1C2C3CCCC3=C3CCCC3C2C(=O)N1c1ccc(F)cc1 (stereo not drawn) returned Cardio protect -9.8, UCH37 inh 31.8*, hiPSC survival -1.8, CRFR2-BP antag -3.1, MIN6 prolif -0.5, CRFR2-BP ag 1.5 and UCH37 confirm 53.2*.
Screening Cc1cc(C(=O)NN=C/C(Br)=C/c2ccccc2)c(C)o1 returned UCH37 inh 1.5.
`CC(=O)Nc1nc(SCC(=O)NCc2ccc(F)cc2)[nH]c(=O)c1NC(=O)c1cccs1` gave Cardio protect 5.5, UCH37 inh 42.9*, hiPSC survival 0.7, CRFR2-BP antag 5.6, MIN6 prolif 1.7, CRFR2-BP ag -0.7 and UCH37 confirm 9.2.
Screening COc1ccccc1C1/C(=C(\O)c2ccc3c(c2)OCCO3)C(=O)C(=O)N1CCCn1ccnc1 (stereo not drawn) returned Cardio protect 0.4, UCH37 inh 42.4*, hiPSC survival 0.4, CRFR2-BP antag -9.0, MIN6 prolif 1.0, CRFR2-BP ag 0.2 and UCH37 confirm 32.8.
For COc1ccc(CNC(=O)C[C@H]2C[C@H](C(=O)N(C(C)C)C(C)C)[C@@]3(C)c4[nH]c5ccc(Cl)cc5c4CCN3C2=O)cc1OC the results were Cardio protect 0.6, UCH37 inh 1.9, hiPSC survival 0.0, CRFR2-BP antag 1.2 and CRFR2-BP ag -6.0.
Screening O=C1C(Cl)=C(NCCc2ccccc2)C(=O)c2ccccc21 returned Cardio protect -27.8, UCH37 inh 76.1*, hiPSC survival 0.2, CRFR2-BP antag -23.1, CRFR2-BP ag -2.9 and UCH37 confirm 86.7*.
`Nc1n[nH]c(N)c1N=Nc1ccccc1F` gave Cardio protect 0.0, UCH37 inh 13.1, hiPSC survival -0.2, CRFR2-BP antag 5.3, MIN6 prolif -0.5 and CRFR2-BP ag -2.7.
ON=C1CCCc2ccc3ccccc3c21 was read as UCH37 inh 6.4.
Screening CC(Oc1ccccc1)C(=O)N=Nc1c(O)[nH]c2ccc([N+](=O)[O-])cc12 (stereo not drawn) returned Cardio protect 3.5, UCH37 inh 67.0*, hiPSC survival -0.9, CRFR2-BP antag 30.3, MIN6 prolif 0.6, CRFR2-BP ag 1.1 and UCH37 confirm 45.6.
COC(=O)C(=Nc1ccccc1)/C(C(=O)C(=O)N(C)c1ccccc1)=C(/O)c1ccccc1 was read as UCH37 inh 7.6.
Screening S=c1[nH]nc(-c2cccnc2)n1N=C/C=C/c1ccccc1 returned UCH37 inh 6.6.
Screening CCC(=O)N(CC)C1=C(O)c2ccccc2C(=O)C1=O returned Cardio protect -10.4, UCH37 inh 37.0*, hiPSC survival 0.5, CRFR2-BP antag 48.8, MIN6 prolif -5.6, CRFR2-BP ag -0.9 and UCH37 confirm 9.0.
Screening CCC(C)[C@H](NC(=O)OC(C)(C)C)C(=O)NN=CC1=Cc2ccccc2OC1 (stereo partly drawn) returned UCH37 inh -83.5.
For Cc1c(C(=O)O)oc2c1C(=NO)CCC2 the results were UCH37 inh 0.4.
Screening CSCCC(NS(=O)(=O)c1ccccc1)C(=O)OCc1nc2ccsc2c(=O)[nH]1 (stereo not drawn) returned Cardio protect 17.9, UCH37 inh 0.4, hiPSC survival -0.4, CRFR2-BP antag -10.4, MIN6 prolif -0.1 and CRFR2-BP ag 4.2.
Screening N#C/C(=C\c1ccc(N2CCCCC2)o1)C(N)=O returned Cardio protect -0.7, UCH37 inh 30.5*, hiPSC survival 1.6, CRFR2-BP antag -24.7, MIN6 prolif -1.0, CRFR2-BP ag 35.5 and UCH37 confirm 25.7.
O=C(O)c1ccc(NC2=CC(=NS(=O)(=O)c3ccccc3)c3ccccc3C2=O)cc1 was read as UCH37 inh 94.9* and UCH37 confirm 97.9*.

From PubChem BioAssay
